In brackets after ≈: the same amount, converted by molar mass.
Assays:
Candida albicans [1] = assay: Fungicidal activity against Candida albicans SP3931 after 96 hrs; format: functional; conditions: SP3931, 96 h, read-out: MFC99.9
Summary of the method: (§1)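 After the 48 h, 28 °C broth microdilution in MOPS-buffered RPMI 1640 (inoculum (0.5−1) × 10^3 CFU/mL), 50 μL from each well was plated on YM agar for a further 48 h at 28 °C. MFC is the lowest concentration killing at least 99.9% of cells. Triplicate, three biological replicates.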

Candida albicans [2] = assay: Antifungal activity against Candida albicans SP3931 after 48 hrs by broth microdilution method; format: functional; conditions: SP3931, 48 h
Summary of the method: (§2)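 Modified CLSI M27-A2 broth microdilution. Yeast at (0.5−1) × 10^3 CFU/mL in MOPS-buffered RPMI 1640 was mixed 1:1 with peptide serially diluted in 0.2% BSA and incubated 48 h at 28 °C. Absorbance was read at 492 nm; MIC is the lowest concentration inhibiting 95% of growth. Triplicate, three biological replicates.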

Candida parapsilosis = assay: Antifungal activity against Candida parapsilosis cgmcc 2.3989 after 48 hrs by broth microdilution method; format: functional; conditions: Lodderomyces parapsilosis, cgmcc 2.3989, 48 h
Summary of the method: (§3)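 Modified CLSI M27-A2 broth microdilution. Yeast were suspended in MOPS-buffered RPMI 1640 at a final (0.5−1) × 10^3 CFU/mL and mixed 1:1 with peptide serially diluted in 0.2% BSA. Plates were incubated 48 h at 28 °C and read at A492. MIC is the lowest concentration giving 95% inhibition. Run in triplicate with three biological replicates.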

Erythrocyte = assay: Hemolytic activity in human RBC after 1 hr; format: ADME, cell-based
Summary of the method: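 Fresh human erythrocytes, diluted 10-fold in PBS pH 7.4, were mixed with equal volumes of peptide and held 1 h at 37 °C. After centrifugation at 1000g, supernatant hemoglobin was read at 576 nm. PBS set 0% and 0.1% Triton X-100 set 100% lysis. MHC is the concentration causing 10% hemolysis. At least three experiments were run, each in technical triplicate.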

Candida albicans [3] = assay: Antifungal activity against fluconazole-resistant Candida albicans 17546 after 48 hrs by broth microdilution method; format: functional; conditions: Candida albicans, 17546, 48 h; summary of the method: as §2
Candida albicans [4] = assay: Antifungal activity against Candida albicans SP3903 after 48 hrs by broth microdilution method; format: functional; conditions: SP3903, 48 h; summary of the method: as §2
Candida albicans [5] = assay: Fungicidal activity against Candida albicans cgmcc 2.2086 after 96 hrs; format: functional; conditions: cgmcc 2.2086, 96 h, read-out: MFC99.9; summary of the method: as §1
Candida albicans [6] = assay: Fungicidal activity against Candida albicans isolated from alveolar fluid after 96 hrs; format: functional; conditions: read-out: MFC99.9; summary of the method: as §1
Staphylococcus aureus = assay: Antibacterial activity against Staphylococcus aureus ATCC 25923 after 24 hrs; format: functional; conditions: ATCC 25923, 24 h
Summary of the method: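 Modified NCCLS broth microdilution. Mid-log bacteria at (0.5−1) × 10^5 CFU/mL in MHB were mixed 1:1 with peptide serially diluted in 0.2% BSA and incubated 24 h at 37 °C. Absorbance was read at 492 nm; MIC is the lowest concentration inhibiting 95% of growth. At least 3 repeats.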

Candida tropicalis = assay: Fungicidal activity against Candida tropicalis cgmcc 2.1975 after 96 hrs; format: functional; conditions: cgmcc 2.1975, 96 h, read-out: MFC99.9
Summary of the method: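 Wells from the 48 h, 28 °C RPMI 1640/MOPS microdilution plates were plated on YM agar and incubated a further 48 h at 28 °C. MFC is the lowest concentration killing at least 99.9% of cells. Run in triplicate with three biological replicates.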

Candida albicans [7] = assay: Fungicidal activity against fluconazole-resistant Candida albicans 17546 after 96 hrs; format: functional; conditions: Candida albicans, 17546, 96 h; read-out: MFC99.9; summary of the method: as §1
Candida albicans [8] = assay: Antifungal activity against Candida albicans 58288 after 48 hrs by broth microdilution method; format: functional; conditions: Candida albicans, 58288, 48 h; summary of the method: as §2
Candida albicans [9] = assay: Fungicidal activity against Candida albicans SP3876 after 96 hrs; format: functional; conditions: SP3876, 96 h, read-out: MFC99.9; summary of the method: as §1
Candida albicans [10] = assay: Fungicidal activity against fluconazole-resistant Candida albicans 56214 after 96 hrs; format: functional; conditions: Candida albicans, 56214, 96 h; read-out: MFC99.9; summary of the method: as §1
Escherichia coli [11] = assay: Antibacterial activity against Escherichia coli 1005 after 24 hrs; format: functional; conditions: Escherichia coli, 1005, 24 h
Summary of the method: (§4)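 Broth microdilution. Mid-log bacteria in MHB at a final (0.5−1) × 10^5 CFU/mL were mixed with equal volumes of peptide serially diluted in 0.2% BSA. Plates were incubated 24 h at 37 °C and read at A492. MIC is the lowest concentration inhibiting 95% of growth. Each test was repeated at least 3 times.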

Candida albicans [12] = assay: Antifungal activity against Candida albicans SP3876 after 48 hrs by broth microdilution method; format: functional; conditions: SP3876, 48 h; summary of the method: as §2
Pichia kudriavzevii = assay: Antifungal activity against Candida krusei cgmcc 2.1857 after 48 hrs by broth microdilution method; format: functional; conditions: cgmcc 2.1857, 48 h; summary of the method: as §3
Candida albicans [13] = assay: Antifungal activity against fluconazole-resistant Candida albicans 56452 after 48 hrs by broth microdilution method; format: functional; conditions: Candida albicans, 56452, 48 h; summary of the method: as §2
Salmonella typhimurium = assay: Antibacterial activity against Salmonella typhimurium ATCC 14028 after 24 hrs; format: functional, Salmonella enterica subsp. enterica serovar Typhimurium; conditions: Salmonella enterica, ATCC 14028, 24 h; summary of the method: as §4
[14] = Bactericidal activity against Salmonella pullorum ATCC 7913; format: functional, Salmonella enterica subsp. enterica serovar Pullorum; conditions: Salmonella enterica, read-out: MBC99.9
Summary of the method: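 Wells from the 24 h, 37 °C MHB microdilution plates (bacteria at a final (0.5−1) × 10^5 CFU/mL; peptide diluted in 0.2% BSA) were plated on agar and incubated overnight. MBC is the lowest concentration killing >99.9% of cells. Each test was reproduced at least 3 times.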

Candida albicans [15] = assay: Antifungal activity against Candida albicans SP3902 after 48 hrs by broth microdilution method; format: functional; conditions: SP3902, 48 h; summary of the method: as §2
Candida albicans [16] = assay: Antifungal activity against Candida albicans cgmcc 2.2086 in presence of NaCl by broth dilution method; format: functional
[17] = Cytotoxicity against HEK293T cells assessed as cell viability at 2 to 64 uM after 24 hrs by MTT assay relative to control; format: cell-based, HEK-293T; conditions: human, read-out: Activity
Summary of the method: (§5)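 MTT viability assay. RAW264.7 or HEK293T cells at (1.0−2.0) × 10^5 per well were exposed to a peptide concentration series for 24 h at 37 °C in 5% CO2. MTT was then added at 0.5 mg/mL final for 4 h; formazan was dissolved in DMSO and read at 570 nm. Results average three independent trials.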

Escherichia coli [18] = assay: Antibacterial activity against Escherichia coli ATCC 25922 after 18 hrs in presence of KCl by broth dilution method; format: functional; conditions: ATCC 25922, 18 h
[19] = Cytotoxicity against mouse RAW264.7 cells assessed as cell viability at 2 to 64 uM after 24 hrs by MTT assay relative to control; format: cell-based; conditions: read-out: Activity; summary of the method: as §5
Escherichia coli [20] = assay: Antibacterial activity against Escherichia coli ATCC 25922 after 18 hrs in presence of MgCl2 by broth dilution method; format: functional; conditions: ATCC 25922, 18 h
Escherichia coli [21] = assay: Antibacterial activity against Escherichia coli ATCC 25922 after 18 hrs in presence of CaCl2 by broth dilution method; format: functional; conditions: ATCC 25922, 18 h

Compound	MFC (Candida albicans [1])	MIC95 (Candida albicans [2])	MIC95 (Candida parapsilosis)	HC10 (Erythrocyte)	MIC95 (Candida albicans [3])	MIC95 (Candida albicans [4])	MFC (Candida albicans [5])	MFC (Candida albicans [6])	MIC95 (Staphylococcus aureus)	MFC (Candida tropicalis)	MFC (Candida albicans [7])	MIC95 (Candida albicans [8])	MFC (Candida albicans [9])	MFC (Candida albicans [10])	MIC95 (Escherichia coli [11])	MIC95 (Candida albicans [12])	MIC95 (Pichia kudriavzevii)	MIC95 (Candida albicans [13])	MIC95 (Salmonella typhimurium)	MBC [14]	further results
CC[C@H](C)[C@H](NC(=O)CN)C(=O)NCC(=O)N[C@@H](C)C(=O)N[C@H](C(=O)N[C@@H](CC(C)C)C(=O)N[C@@H](CCCCN)C(=O)N[C@H](C(=O)N[C@@H](CC(C)C)C(=O)N[C@H](C(=O)N[C@H](C(=O)NCC(=O)N[C@@H](CC(C)C)C(=O)N1CCC[C@H]1C(=O)N[C@@H](C)C(=O)N[C@@H](CC(C)C)C(=O)N[C@H](C(=O)N[C@@H](CO)C(=O)N[C@@H](Cc1c[nH]c2ccccc12)C(=O)N[C@H](C(=O)N[C@@H](CCCCN)C(=O)N[C@@H](CCCNC(=N)N)C(=O)N[C@@H](CCCCN)C(=O)N[C@@H](CCCNC(=N)N)C(=O)N[C@@H](CCC(N)=O)C(=O)N[C@@H](CCC(N)=O)C(N)=O)[C@@H](C)CC)[C@@H](C)CC)[C@@H](C)O)[C@@H](C)O)C(C)C)C(C)C [MELITTIN]	8 µM (≈ 22.8 µg/mL)	8 µM (≈ 22.8 µg/mL)	2 µM (≈ 5.69 µg/mL)	0.25 µM	8 µM (≈ 22.8 µg/mL)	4 µM (≈ 11.4 µg/mL)	8 µM (≈ 22.8 µg/mL)	4 µM (≈ 11.4 µg/mL)	4 µM (≈ 11.4 µg/mL)	8 µM (≈ 22.8 µg/mL)	8 µM (≈ 22.8 µg/mL)	4 µM (≈ 11.4 µg/mL)	4 µM (≈ 11.4 µg/mL)	4 µM (≈ 11.4 µg/mL)	2 µM (≈ 5.69 µg/mL)	4 µM (≈ 11.4 µg/mL)	2 µM (≈ 5.69 µg/mL)	8 µM (≈ 22.8 µg/mL)	1 µM (≈ 2.85 µg/mL)	2 µM (≈ 5.69 µg/mL)	MIC95 (Candida albicans [15]): 2 µM (≈ 5.69 µg/mL); MIC (Candida albicans [16]): 8 µM
H-FFRRFRRFF-NH2	32 µM	16 µM	> 64 µM	> 128 µM	4 µM	16 µM	32 µM	32 µM	4 µM	8 µM	8 µM	16 µM	32 µM	32 µM	8 µM	16 µM	4 µM	16 µM	4 µM	64 µM	viability at 24 h, up to 64 µM [17]: 70 to 80%; MIC (Escherichia coli [18]): 8 µM; viability at 24 h, up to 64 µM [19]: 70 to 80%; MIC (Escherichia coli [20]): 8 µM; MIC95 (Candida albicans [15]): 32 µM; MIC (Escherichia coli [21]): 32 µM; MIC (Candida albicans [16]): 16 µM
H-IIRRIRRII-NH2	> 64 µM	> 64 µM	> 64 µM	> 128 µM	> 64 µM	> 64 µM	64 µM	> 64 µM	> 64 µM	8 µM	> 64 µM	> 64 µM	> 64 µM	64 µM	16 µM	> 64 µM	16 µM	64 µM	64 µM	> 64 µM	viability at 24 h, up to 64 µM [17]: 70 to 80%; MIC (Escherichia coli [18]): 32 µM; viability at 24 h, up to 64 µM [19]: 70 to 80%; MIC (Escherichia coli [20]): 32 µM; MIC95 (Candida albicans [15]): > 64 µM; MIC (Escherichia coli [21]): 64 µM; MIC (Candida albicans [16]): 64 µM
H-LLRRLRRLL-NH2	32 µM	32 µM	> 64 µM	> 128 µM	64 µM	16 µM	64 µM	> 64 µM	16 µM	8 µM	> 64 µM	64 µM	4 µM	32 µM	16 µM	32 µM	8 µM	32 µM	16 µM	64 µM	viability at 24 h, up to 64 µM [17]: 70 to 80%; MIC (Escherichia coli [18]): 16 µM; viability at 24 h, up to 64 µM [19]: 70 to 80%; MIC (Escherichia coli [20]): 16 µM; MIC95 (Candida albicans [15]): > 64 µM; MIC (Escherichia coli [21]): 64 µM; MIC (Candida albicans [16]): 64 µM
H-RFFRRFRRFFR-NH2	16 µM	8 µM	> 64 µM	> 128 µM	4 µM	4 µM	16 µM	16 µM	4 µM	4 µM	8 µM	4 µM	8 µM	16 µM	8 µM	8 µM	2 µM	8 µM	4 µM	8 µM	viability at 24 h, up to 64 µM [17]: 70 to 80%; MIC (Escherichia coli [18]): 8 µM; viability at 24 h, up to 64 µM [19]: 70 to 80%; MIC (Escherichia coli [20]): 2 µM; MIC95 (Candida albicans [15]): 8 µM; MIC (Escherichia coli [21]): 8 µM; MIC (Candida albicans [16]): 32 µM
